Measurements: ChEMBL document CHEMBL1124018, “Synthesis and pharmacological properties of "soft drug" derivatives related to perhexiline” (J Med Chem, 1988)

target: T1, Adrenergic receptor alpha-1 (Rattus norvegicus, UniProt P15823+P23944+P43140); assay: Alpha adrenergic receptor activity in rat aorta; format: tissue-based
T1 sequence (P15823 whole entry): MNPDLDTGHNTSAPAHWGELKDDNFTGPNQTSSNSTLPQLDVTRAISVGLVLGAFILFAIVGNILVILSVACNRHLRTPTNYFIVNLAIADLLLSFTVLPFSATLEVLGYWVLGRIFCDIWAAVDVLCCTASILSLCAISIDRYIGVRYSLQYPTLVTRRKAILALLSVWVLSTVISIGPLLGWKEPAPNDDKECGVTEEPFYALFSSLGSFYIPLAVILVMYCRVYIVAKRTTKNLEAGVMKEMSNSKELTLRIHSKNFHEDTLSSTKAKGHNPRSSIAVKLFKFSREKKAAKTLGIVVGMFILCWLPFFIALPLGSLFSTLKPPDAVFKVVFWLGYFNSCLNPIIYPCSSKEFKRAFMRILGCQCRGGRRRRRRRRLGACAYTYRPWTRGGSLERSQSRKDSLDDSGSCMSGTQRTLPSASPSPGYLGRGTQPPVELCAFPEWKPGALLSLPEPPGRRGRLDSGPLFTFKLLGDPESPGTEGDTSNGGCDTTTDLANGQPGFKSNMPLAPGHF
T1 sequence (P23944 whole entry): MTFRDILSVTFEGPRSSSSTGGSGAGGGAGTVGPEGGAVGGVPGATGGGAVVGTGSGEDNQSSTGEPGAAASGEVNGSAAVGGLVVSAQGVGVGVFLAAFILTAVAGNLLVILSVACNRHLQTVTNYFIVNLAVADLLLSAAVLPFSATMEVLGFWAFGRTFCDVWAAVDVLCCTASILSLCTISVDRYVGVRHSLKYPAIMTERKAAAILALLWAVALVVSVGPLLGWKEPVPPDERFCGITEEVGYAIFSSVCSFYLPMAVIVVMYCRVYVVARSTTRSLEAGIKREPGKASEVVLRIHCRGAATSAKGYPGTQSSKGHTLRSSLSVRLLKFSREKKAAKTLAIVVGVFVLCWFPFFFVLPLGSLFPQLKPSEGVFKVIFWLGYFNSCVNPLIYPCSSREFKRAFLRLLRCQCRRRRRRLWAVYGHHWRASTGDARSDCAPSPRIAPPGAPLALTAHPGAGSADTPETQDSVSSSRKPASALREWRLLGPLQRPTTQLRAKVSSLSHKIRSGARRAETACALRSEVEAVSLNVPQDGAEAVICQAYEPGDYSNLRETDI
T1 sequence (P43140 whole entry): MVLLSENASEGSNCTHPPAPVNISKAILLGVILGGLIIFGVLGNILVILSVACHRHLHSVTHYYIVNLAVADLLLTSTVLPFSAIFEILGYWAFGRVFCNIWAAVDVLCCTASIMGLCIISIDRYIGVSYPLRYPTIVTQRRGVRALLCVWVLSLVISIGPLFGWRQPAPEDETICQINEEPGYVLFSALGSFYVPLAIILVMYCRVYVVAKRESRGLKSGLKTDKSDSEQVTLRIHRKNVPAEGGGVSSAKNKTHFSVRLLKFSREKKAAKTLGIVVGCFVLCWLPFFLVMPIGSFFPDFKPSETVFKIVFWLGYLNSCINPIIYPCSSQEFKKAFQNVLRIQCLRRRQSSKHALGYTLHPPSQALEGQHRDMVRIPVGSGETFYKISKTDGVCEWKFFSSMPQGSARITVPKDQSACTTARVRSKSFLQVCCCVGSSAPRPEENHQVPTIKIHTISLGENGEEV
In short: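 Rat aortic strips held at 2 g resting tension, stabilized about 1 h. Propranolol 10^-6 M for 30 min to block β-receptors. Isometric contraction recorded. Tissues primed with an agonist level giving 70-80% of maximal response, then washed every 15 min for 60 min. Two cumulative norepinephrine curves (10^-10–10^-7 M), with ascorbic acid 1.13 × 10^-5 M present, run before and after 30 min antagonist preincubation. One antagonist concentration per preparation. Reported as pA2.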

Row | pA2 | SMILES
1 | 5.8 | O=C(CC1=NCCN1)NC(c1ccccc1)C1CCCCC1.O=C(O)C(=O)O (stereo not drawn)
2 | 6.5 | COc1ccc(CCN(C)CC(=O)NC(c2ccccc2)C2CCCCC2)cc1OC.O=C(O)C(=O)O (stereo not drawn)
3 | 4.1 | O=C(NCc1c[nH]cn1)C(c1ccccc1)C1CCCCC1.O=C(O)/C=C\C(=O)O (stereo not drawn)
4 | 6.15 | CN(CC(=O)NC(c1ccccc1)C1CCCCC1)CC1COc2ccccc2O1.O=C(O)C(=O)O (stereo not drawn)
5 | 6 | O=C(NCCN1CCCCC1)C(c1ccccc1)C1CCCCC1.O=C(O)C(=O)O (stereo not drawn)
6 | 4.2 | O=C(CCc1ncc[nH]1)NC(c1ccccc1)C1CCCCC1.O=C(O)C(=O)O (stereo not drawn)
7 | 5.5 | Cl.O=C(NC1CCCCN1)C(c1ccccc1)C1CCCCC1 (stereo not drawn)
8 | 4.5 | NCC(=O)NC(c1ccccc1)C1CCCCC1.O=C(O)/C=C\C(=O)O (stereo not drawn)
9 | 4.5 | CN(CC(=O)N(C)C(c1ccccc1)C1CCCCC1)C1CCCCC1.O=C(O)/C=C\C(=O)O (stereo not drawn)
10 | 5.3 | O=C(Cc1c[nH]cn1)NC(c1ccccc1)C1CCCCC1.O=C(O)/C=C\C(=O)O (stereo not drawn)
11 | 5.4 | O=C(NCCc1ncc[nH]1)C(c1ccccc1)C1CCCCC1.O=C(O)C(=O)O (stereo not drawn)
12 | 6.1 | O=C(CCNC1CCCCC1)NC(c1ccccc1)C1CCCCC1 (stereo not drawn)
13 | 6 | CCN(CC)CC(=O)NC(c1ccccc1)C1CCCCC1 (stereo not drawn)
14 | 5.7 | O=C(NCCC1=NCCN1)C(c1ccccc1)C1CCCCC1.O=C(O)C(=O)O (stereo not drawn)
15 | 5.2 | O=C(NCc1ncc[nH]1)C(c1ccccc1)C1CCCCC1.O=C(O)C(=O)O (stereo not drawn)
16 | 6.6 | O=C(NCCNC1CCCCC1)C(c1ccccc1)C1CCCCC1 (stereo not drawn)
17 | 6.1 | Cl.O=C(NCC1=NCCN1)C(c1ccccc1)C1CCCCC1 (stereo not drawn)
18 | 5.3 | CN(C(=O)CNC1CCCCC1)C(c1ccccc1)C1CCCCC1.O=C(O)/C=C\C(=O)O (stereo not drawn)
19 | 5.9 | O=C(Cc1ncc[nH]1)NC(c1ccccc1)C1CCCCC1.O=C(O)C(=O)O (stereo not drawn)
20 | 6 | O=C(CNCC1COc2ccccc2O1)NC(c1ccccc1)C1CCCCC1.O=C(O)/C=C\C(=O)O (stereo not drawn)
21 | 4.5 | O=C(NCCN1CCOCC1)C(c1ccccc1)C1CCCCC1.O=C(O)C(=O)O (stereo not drawn)
22 | 6.7 | C1CCC(C(CC2CCCCN2)C2CCCCC2)CC1 (stereo not drawn) [PERHEXILINE]
23 | 6 | COc1ccccc1N1CCN(CCC(=O)NC(c2ccccc2)C2CCCCC2)CC1.O=C(O)/C=C\C(=O)O (stereo not drawn)
24 | 5.4 | CCN(CC)CCNC(=O)C(c1ccccc1)C1CCCCC1.Cl (stereo not drawn)
25 | 6.7 | CN(CC(=O)NC(c1ccccc1)C1CCCCC1)C1CCCCC1.O=C(O)/C=C\C(=O)O (stereo not drawn)
26 | 6.5 | O=C(CNC1CCCCC1)NC(c1ccccc1)C1CCCCC1 (stereo not drawn)
27 | 5.4 | O=C(CCC1=NCCN1)NC(c1ccccc1)C1CCCCC1.O=C(O)C(=O)O (stereo not drawn)
28 | 5.8 | O=C(CCCNC1CCCCC1)NC(c1ccccc1)C1CCCCC1 (stereo not drawn)
